Measured values as given in ChEMBL document CHEMBL1629656, “Oritavancin kills stationary-phase and biofilm Staphylococcus aureus cells in vitro” (Antimicrob Agents Chemother, 2009).
In brackets after ≈: the same amount, converted by molar mass. Activity calls are given as the source filed them. The calls are words filed in the database; no cut-off is given here.

How the values were obtained:
Staphylococcus aureus [1] = assay: Antimicrobial activity against exponential-phase methicillin-sensitive Staphylococcus aureus ATCC 29213 assessed as membrane permeability at 4 ug/ml after 30 mins by propidium iodide staining-based fluorescence spectrophotometry; format: functional, organism-based
Method in brief: (§1)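 Cells prepared as for depolarization, in HEPES-CaCl2 buffer with glucose (exponential) or without (stationary), OD600 0.005. Syto 9 at 5 μM and propidium iodide at 30 μM. Drug added without polysorbate 80. Loss of Syto 9 fluorescence (ex 485/em 535 nm) read for 30 min. Three repeats.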

Staphylococcus aureus [2] = assay: Antimicrobial activity against stationary-phase methicillin-sensitive Staphylococcus aureus ATCC 29213 assessed as membrane permeability at 4 ug/ml after 30 mins by propidium iodide staining-based fluorescence spectrophotometry; format: functional, organism-based; method in brief: as §1
Staphylococcus aureus [3] = assay: Bactericidal activity against exponential-phase methicillin-sensitive Staphylococcus aureus ATCC 29213 assessed as log reduction in bacterial count at 4 ug/ml within 2 hrs by time kill analysis; format: functional
Staphylococcus aureus [4] = assay: Antimicrobial activity against stationary-phase methicillin-sensitive Staphylococcus aureus ATCC 29213 membrane depolarization at 4 ug/ml after 30 mins using DiSC3(5) dye based fluorescence spectrophotometry; format: functional, organism-based
Method in brief: (§2)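 Cells loaded with 1.5 μM DiSC3(5) 30 min in the dark at ambient temperature, diluted to OD600 0.005. Drug added without polysorbate 80. Fluorescence (ex 612/em 665 nm) followed for 30 min. Three repeats.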

Staphylococcus aureus [5] = assay: Bactericidal activity against stationary-phase vancomycin-resistant Staphylococcus aureus isolate VRS5 grown on nutrient-depleted CAMHB medium at 4 ug/ml after 24 hrs by time kill analysis; format: functional, organism-based
Method in brief: (§3)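 Overnight stationary-phase cultures inoculated at ~10^7 CFU/ml into strain-matched spent CAMHB (pH 7.0, filter-sterilized). Oritavancin was kept at 0.002% polysorbate 80; daptomycin wells had 50 μg/ml CaCl2. Incubation at 37°C, 225 rpm. Samples were charcoal-quenched (25 mg/ml) before plating; points are means of duplicates. Bactericidal means ≥3-log drop at 24 h versus inoculum. ≥3 repeats.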

Staphylococcus aureus [6] = assay: Bactericidal activity against stationary-phase methicillin-resistant Staphylococcus aureus ATCC 33591 grown on nutrient-depleted CAMHB medium at 4 ug/ml after 24 hrs by time kill analysis; format: functional, organism-based; method in brief: as §3
Staphylococcus aureus [7] = assay: Antimicrobial activity against exponential-phase methicillin-sensitive Staphylococcus aureus ATCC 29213 assessed as membrane depolarization at 4 ug/ml after 30 mins using DiSC3(5) dye based fluorescence spectrophotometry; format: functional, organism-based; method in brief: as §2
Staphylococcus aureus [8] = assay: Bactericidal activity against exponential-phase methicillin-sensitive Staphylococcus aureus ATCC 29213 grown on nutrient-depleted CAMHB medium at 4 ug/ml after 24 hrs by time kill analysis; format: functional, organism-based
Staphylococcus aureus [9] = assay: Bactericidal activity against exponential-phase methicillin-sensitive Staphylococcus aureus ATCC 29213 grown on nutrient-depleted CAMHB medium at 16 ug/ml after 24 hrs by time kill analysis; format: functional, organism-based
Staphylococcus aureus [10] = assay: Bactericidal activity against stationary-phase methicillin-resistant Staphylococcus aureus ATCC 33591 grown on nutrient-depleted CAMHB medium at 2 ug/ml after 24 hrs by time kill analysis; format: functional, organism-based; method in brief: as §3
Staphylococcus aureus [11] = assay: Bactericidal activity against stationary-phase methicillin-sensitive Staphylococcus aureus ATCC 29213 grown on nutrient-depleted CAMHB medium at 4 ug/ml after 24 hrs by time kill analysis; format: functional, organism-based; method in brief: as §3
Staphylococcus aureus [12] = assay: Bactericidal activity against stationary-phase methicillin-sensitive Staphylococcus aureus ATCC 29213 assessed as log reduction in bacterial count at 4 ug/ml within 2 hrs by time kill analysis; format: functional
Staphylococcus aureus [13] = assay: Bactericidal activity against stationary-phase methicillin-sensitive Staphylococcus aureus ATCC 29213 grown on nutrient-depleted CAMHB medium at 16 ug/ml after 24 hrs by time kill analysis; format: functional, organism-based; method in brief: as §3
Staphylococcus aureus [14] = assay: Bactericidal activity against stationary-phase vancomycin-resistant Staphylococcus aureus isolate VRS5 grown on nutrient-depleted CAMHB medium at 2 ug/ml after 24 hrs by time kill analysis
Staphylococcus aureus [15] = assay: Bactericidal activity against exponential-phase methicillin-sensitive Staphylococcus aureus ATCC 29213 grown on nutrient-depleted CAMHB medium at 0.5 ug/ml after 24 hrs by time kill analysis; format: functional, organism-based
Staphylococcus aureus [16] = assay: Antimicrobial activity against 4.6 X 10^6 CFU/peg methicillin-susceptible Staphylococcus aureus ATCC 29213 planktonic cells by broth microdilution method
Staphylococcus aureus [17] = assay: Bacteriostatic activity against stationary-phase vancomycin-resistant Staphylococcus aureus isolate VRS5 grown on nutrient-depleted CAMHB medium at 8 ug/ml after 24 hrs by time kill analysis; format: functional, organism-based; method in brief: as §3
Staphylococcus aureus [18] = assay: Bacteriostatic activity against stationary-phase methicillin-resistant Staphylococcus aureus ATCC 33591 grown on nutrient-depleted CAMHB medium at 8 ug/ml after 24 hrs by time kill analysis; format: functional, organism-based; method in brief: as §3
Staphylococcus aureus [19] = assay: Antimicrobial activity against methicillin-sensitive Staphylococcus aureus ATCC 29213 assessed as inhibition of biofilm formation after 24 hrs by serial dilution method in presence of 0.002% polysorbate 80; format: functional
Staphylococcus aureus [20] = assay: Antimicrobial activity against methicillin-sensitive Staphylococcus aureus ATCC 29213 planktonic cells by broth microdilution method in presence of 0.002% polysorbate 80; format: functional
Staphylococcus aureus [21] = assay: Antimicrobial activity against methicillin-resistant Staphylococcus aureus ATCC 33591 assessed as inhibition of biofilm formation after 24 hrs by serial dilution method in presence of 0.002% polysorbate 80; format: functional
Homo sapiens = assay: fCmax in human at 450 […]; format: ADME, organism-based; conditions: in vivo
Staphylococcus aureus [22] = assay: Antimicrobial activity against vancomycin-resistant Staphylococcus aureus isolate VRS5 planktonic cells by broth microdilution method in presence of 0.002% polysorbate 80; format: functional
Staphylococcus aureus [23] = assay: Antimicrobial activity against methicillin-resistant Staphylococcus aureus ATCC 33591 planktonic cells by broth microdilution method in presence of 0.002% polysorbate 80; format: functional
Staphylococcus aureus [24] = assay: Antimicrobial activity against vancomycin-resistant Staphylococcus aureus isolate VRS5 assessed as inhibition of biofilm formation after 24 hrs by serial dilution method in presence of 0.002% polysorbate 80; format: functional
Staphylococcus aureus [25] = assay: Antimicrobial activity against exponential-phase methicillin-sensitive Staphylococcus aureus ATCC 29213 grown on nutrient-depleted CAMHB medium assessed as membrane depolarization at 16 ug/ml after 30 mins using DiSC3(5) dye based fluorescence spectrophotometry; format: functional, organism-based
Method in brief: (§4)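 MSSA ATCC 29213 exponential-phase cells (OD600 ≈0.25 subculture in CAMHB) or stationary-phase cells were washed in 10 mM HEPES-Cl pH 7.5 with 50 μg/ml CaCl2; buffer had 5 mM glucose for exponential cells and none for stationary cells. Cells were loaded with 1.5 μM DiSC3(5) for 30 min in the dark, then diluted to OD600 0.005. Drug was added without polysorbate 80 and fluorescence (ex 612/em 665 nm) followed in real time for 30 min. Three repeats; one shown.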

Staphylococcus aureus [26] = assay: Bactericidal activity against stationary-phase vancomycin-resistant Staphylococcus aureus isolate VRS5 grown on nutrient-depleted CAMHB medium 16 ug/ml after 24 hrs by time kill analysis; format: functional, organism-based; method in brief: as §3
Staphylococcus aureus [27] = assay: Antimicrobial activity against exponential-phase methicillin-sensitive Staphylococcus aureus ATCC 29213 grown on nutrient-depleted CAMHB medium assessed as membrane permeability at 16 ug/ml after 30 mins by propidium iodide staining-based fluorescence spectrophotometry; format: functional, organism-based
Method in brief: (§5)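 Cells prepared as for depolarization: exponential-phase ATCC 29213 in HEPES-CaCl2 buffer with 5 mM glucose, stationary-phase without glucose, final OD600 0.005. Stained with 5 μM Syto 9 plus 30 μM propidium iodide. Fluorescence (ex 485/em 535 nm) monitored for 30 min after drug addition, without polysorbate 80. Three repeats; one shown.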

Staphylococcus aureus [28] = assay: Antimicrobial activity against stationary-phase methicillin-sensitive Staphylococcus aureus ATCC 29213 grown on nutrient-depleted CAMHB medium assessed as membrane depolarization at 16 ug/ml after 30 mins using DiSC3(5) dye based fluorescence spectrophotometry; format: functional, organism-based; method in brief: as §4
Staphylococcus aureus [29] = assay: Bactericidal activity against exponential-phase methicillin-sensitive Staphylococcus aureus ATCC 29213 assessed as log reduction in bacterial count at 16 ug/ml within 15 mins by time kill analysis; format: functional
Method in brief: (§6)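 Short (2-h) time-kill of ATCC 29213 at OD600 0.005 (~10^6 CFU/ml) in 10 mM HEPES-Cl pH 7.5 with 50 μg/ml CaCl2. Exponential cells had 5 mM glucose and stationary cells none. Oritavancin was tested without polysorbate 80; viable counts were taken by serial dilution plating. Three repeats; one shown.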

Staphylococcus aureus [30] = assay: Antimicrobial activity against stationary-phase methicillin-sensitive Staphylococcus aureus ATCC 29213 grown on nutrient-depleted CAMHB medium assessed as membrane permeability at 16 ug/ml after 30 mins by propidium iodide staining-based fluorescence spectrophotometry; format: functional, organism-based; method in brief: as §5
Staphylococcus aureus [31] = assay: Inhibition of cell division in stationary-phase methicillin-resistant Staphylococcus aureus ATCC 43300 assessed as absence of appearance of septal midline at 16 ug/ml by transmission electron microscopy; format: functional, organism-based
Method in brief: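 Stationary-phase MRSA ATCC 43300 (5 × 10^7 CFU/ml) exposed for 3 h in nutrient-depleted CAMHB. Cells were fixed in 2.5% glutaraldehyde, post-fixed in 2% osmium tetroxide and en bloc stained with uranyl acetate. Samples were ethanol-dehydrated, embedded in LR White, thin-sectioned, and stained with uranyl acetate/lead citrate. Septa were viewed by TEM at 100 kV.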

Staphylococcus aureus [32] = assay: Bactericidal activity against stationary-phase methicillin-sensitive Staphylococcus aureus ATCC 29213 assessed as log reduction in bacterial count at 16 ug/ml within 2 hrs by time kill analysis; format: functional; method in brief: as §6
Staphylococcus aureus [33] = assay: Antimicrobial activity against 4.6 X 10^6 CFU/peg methicillin-susceptible Staphylococcus aureus ATCC 29213 assessed as inhibition of biofilm formation after 24 hrs by serial dilution method

| SMILES | Activity (Staphylococcus aureus [5]) | Activity (Staphylococcus aureus [6]) | Activity (Staphylococcus aureus [8]) | Activity (Staphylococcus aureus [9]) | Activity (Staphylococcus aureus [10]) | Activity (Staphylococcus aureus [11]) | Activity (Staphylococcus aureus [13]) | Activity (Staphylococcus aureus [14]) | Activity (Staphylococcus aureus [15]) | MBEC (Staphylococcus aureus [19]) | MIC (Staphylococcus aureus [20]) | MBEC (Staphylococcus aureus [21]) | MIC (Staphylococcus aureus [22]) | other results |
| --- | --- | --- | --- | --- | --- | --- | --- | --- | --- | --- | --- | --- | --- | --- |
| CCCCCCCCCC(=O)N[C@@H](Cc1c[nH]c2ccccc12)C(=O)N[C@H](CC(N)=O)C(=O)N[C@@H](CC(=O)O)C(=O)N[C@@H]1C(=O)NCC(=O)N[C@@H](CCCN)C(=O)N[C@@H](CC(=O)O)C(=O)N[C@H](C)C(=O)N[C@@H](CC(=O)O)C(=O)NCC(=O)N[C@H](CO)C(=O)N[C@@H]([C@H](C)CC(=O)O)C(=O)N[C@@H](CC(=O)c2ccccc2N)C(=O)O[C@@H]1C | inactive | Active | Active | Active | Active | inactive | inactive | inactive | Active |  |  |  |  | Activity (Staphylococcus aureus [1]): Active; Activity (Staphylococcus aureus [2]): inactive; FC (Staphylococcus aureus [3]): 3.4; Activity (Staphylococcus aureus [4]): inactive; Activity (Staphylococcus aureus [7]): Active; FC (Staphylococcus aureus [12]): 0.7 |
| CC(=O)NC[C@H]1CN(c2ccc(N3CCOCC3)c(F)c2)C(=O)O1 [LINEZOLID] |  |  |  |  |  |  |  |  |  | >128 µg/mL | 8 µg/mL |  |  | MIC (Staphylococcus aureus [16]): 8 µg/mL (≈ 23.7 µM); Activity (Staphylococcus aureus [17]): inactive; Activity (Staphylococcus aureus [18]): inactive |
| CO[C@H]1/C=C/O[C@@]2(C)Oc3c(C)c(O)c4c(O)c(c(/C=N/N5CCN(C)CC5)c(O)c4c3C2=O)NC(=O)/C(C)=C\C=C\[C@H](C)[C@H](O)[C@@H](C)[C@@H](O)[C@@H](C)[C@H](OC(C)=O)[C@@H]1C [RIFAMPIN] | inactive | Active |  |  | Active |  |  | inactive |  | 4 µg/mL | < 0.02 µg/mL | 0.25 µg/mL | < 0.03 µg/mL | fCmax (Homo sapiens): 2 µg/mL; MIC (Staphylococcus aureus [23]): < 0.03 µg/mL |
| CN[C@H](CC(C)C)C(=O)N[C@H]1C(=O)N[C@@H](CC(N)=O)C(=O)N[C@H]2C(=O)N[C@H]3C(=O)N[C@H](C(=O)N[C@H](C(=O)O)c4cc(O)cc(O)c4-c4cc3ccc4O)[C@H](O)c3ccc(c(Cl)c3)Oc3cc2cc(c3O[C@@H]2O[C@H](CO)[C@@H](O)[C@H](O)[C@H]2O[C@H]2C[C@](C)(N)[C@H](O)[C@H](C)O2)Oc2ccc(cc2Cl)[C@H]1O [VANCOMYCIN] |  |  | Active | Active |  | inactive | inactive |  | Active | >128 µg/mL |  | >=128 ug ml-1 | > 128 µg/mL | MBEC (Staphylococcus aureus [24]): >128 µg/mL; Activity (Staphylococcus aureus [25]): inactive; Activity (Staphylococcus aureus [26]): inactive; Activity (Staphylococcus aureus [27]): inactive; Activity (Staphylococcus aureus [28]): inactive; Activity (Staphylococcus aureus [29]): inactive; Activity (Staphylococcus aureus [30]): inactive; inhibition (Staphylococcus aureus [31]): inactive; Activity (Staphylococcus aureus [32]): inactive; MBEC (Staphylococcus aureus [33]): >128 µg/mL |
